Only some compounds are listed: those with a hit (about 3.5% of all), similar ones and a draw of the others.
MrgX1 ag – human MrgX1 receptor agonism, primary screen | Q96LB2 | MrgX1-HEK293 cells, Fluo-4 calcium fluorescence, agonist mode; active compounds read high | B-score at 10 µM | 310,000 compounds, 0.44% hits | AID 588627;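 active means calcium response B-score plate-corrected fluorescence ratio at least 3 library SD, with starting fluorescence B-score inside 5 SD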
Target sequence (Q96LB2 whole entry, looked up): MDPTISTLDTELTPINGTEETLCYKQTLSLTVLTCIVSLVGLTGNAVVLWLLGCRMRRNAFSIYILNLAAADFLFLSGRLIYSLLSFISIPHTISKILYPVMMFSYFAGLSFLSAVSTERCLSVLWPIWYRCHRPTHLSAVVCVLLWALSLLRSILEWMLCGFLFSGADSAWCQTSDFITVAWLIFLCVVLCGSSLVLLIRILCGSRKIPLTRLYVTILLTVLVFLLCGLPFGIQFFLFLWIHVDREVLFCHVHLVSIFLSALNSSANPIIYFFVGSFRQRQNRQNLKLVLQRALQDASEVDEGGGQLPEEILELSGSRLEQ
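Material: MrgX1-expressing HEK293 cells / Dosing: compound as first of three additions / Incubation: overnight seeding, then 1 h dark dye loading / Signal: Fluo-4 NW calcium fluorescence / Evaluation: B-scored fluorescence response ratio / Benchmarks: positive and negative control wells on each plate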
MrgX1 antagonist – antagonists of human MrgX1 receptor; AID 588676; Q96LB2; 310,000 compounds, 1.3% hits; B-score at 10 µM; MRGX1-HEK293 calcium flux, Fluo-4, BAM8-22 antagonism; active compounds read low;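 active means calcium-response B-score plate-corrected more than 3 library SD below zero, starting fluorescence within 5 deviations, no agonist response on first addition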;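 further: peak minus trough fluorescence over baseline after final BAM8-22 challenge near maximal dose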
RGS4 inh – human RGS4 inhibition | P49798 | B-score at 10 µM | HEK293 M3R/RGS4 inducible, Fluo-4 calcium flux; active compounds read high; triggered by carbachol at its EC20 | 310,000 compounds, 0.45% hits | AID 463165;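 active means B-score, a plate-corrected calcium signal, over three deviations above library mean, with baseline fluorescence within five deviations of library mean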;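 further: RGS4 expression induced by doxycycline in cells with stable M3 receptor; B-score is computed from the integrated fluorescence ratio over baseline after carbachol; higher B-score means a larger calcium signal and so more RGS4 inhibition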
Target sequence (P49798 whole entry, looked up): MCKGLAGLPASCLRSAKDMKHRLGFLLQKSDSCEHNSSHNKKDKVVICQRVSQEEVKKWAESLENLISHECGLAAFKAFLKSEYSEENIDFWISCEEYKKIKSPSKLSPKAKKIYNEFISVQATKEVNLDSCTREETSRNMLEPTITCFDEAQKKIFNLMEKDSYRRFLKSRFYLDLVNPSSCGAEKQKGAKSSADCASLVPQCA
RGS4 act – RGS4 potentiation or activation. HEK293 M3R/inducible RGS4, carbachol calcium flux Fluo4; active compounds read low. B-score at 10 µM. 310,000 compounds, 0.92% hits;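 active means B-score of the integrated calcium signal more than 4 SD below the library mean, with starting fluorescence not abnormally high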;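 further: negative B-score means reduced calcium response which marks RGS4 activation or potentiation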
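Reagent: ECmax carbachol challenge; Test system: M3R-expressing HEK293 line, RGS4 induced by doxycycline; Schedule: overnight RGS4 induction, 30 min dye load 37 °C, 20 min compound RT; Detection: calcium dye Fluo4 fluorescence; Read-out: Agonist-evoked peak-minus-minimum fluorescence over baseline, integrated ratio, B score.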
MrgX1 allo act – allosterically activates human MrgX1 receptor signaling | B-score at 10 µM | 310,000 compounds, 0.63% hits | AID 588675 | MrgX1-HEK293, Fluo-4 calcium flux, FDSS; active compounds read high;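 active means plate-corrected calcium response at least 3 library SD above typical, normal starting fluorescence, not activating the receptor alone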;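 further: compound read alongside a low EC10 to EC30 dose of BAM8-22 agonist; peak minus trough fluorescence over baseline measured at the second addition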
An asterisk follows results filed as active; i = inactive; · = no result shown.

SMILES	MrgX1 ag	MrgX1 antagonist	RGS4 inh	RGS4 act	MrgX1 allo act
CN1CCN(CCCNC(=O)c2ccc(/C=C3/Sc4ccccc4N(Cc4cccc(Cl)c4)C3=O)cc2)CC1	·	·	i	-7.7*	·
O=C1/C(=C\c2cccc([N+](=O)[O-])c2O)SC(=S)N1Cc1ccccc1	i	-8*	i	i	i
O=C(Nc1ccccc1Cl)C1C2CCC3C(CCC21)C3(Cl)Cl (stereo unspecified)	i	i	i	i	i
Cc1sc(-n2c(C)cc(/C=C3\SC(=S)NC3=O)c2C)c(C#N)c1C	i	-7.4*	i	-11*	i
Cc1cc(NS(=O)(=O)c2ccc(Nc3nc(-c4sc(NC(=O)c5ccccc5)nc4C)cs3)cc2)no1	i	i	i	-11*	i
Cc1ccc(C2C(C#N)=C(N)SC(N)=C2C#N)o1	i	-7.3*	i	i	i
CC(C)(C)OC(=O)NCCCC1=CC2=CC(=O)C(C)(OC(=O)c3ccc(Cl)nc3)C(=O)C2=CO1 (stereo unspecified)	i	-5*	i	i	i
CC1=C(C(=O)Nc2ccc(C(=O)NC(C)c3ccccc3)cc2)SCCO1 (stereo unspecified)	i	i	i	i	i
CC(Cc1nnc(SCC(=O)O)n1N)c1ccccc1 (stereo unspecified)	i	i	i	i	i
CCC1S/C(=N/N=C/c2ccco2)N(Cc2ccccc2C)C1=O (stereo unspecified)	i	i	i	i	i
Cc1nn(-c2cc(C(F)(F)F)ccc2Cl)c2nc(C(Cl)(Cl)Cl)[nH]c(=O)c12	43*	i	i	i	i
CCC(C)(C)c1ccc(OCCCC[n+]2ccc(C)cc2)c(C(C)(C)CC)c1	i	i	i	-9.3*	i
Cc1ccc(C)c(S(=O)(=O)N2CCCC2CNC(=O)C(=O)NCc2ccccc2C)c1 (stereo unspecified)	i	i	i	i	i
Cc1ccsc1CN(C)CC(=O)Nc1ccc([N+](=O)[O-])cc1Cl	i	i	i	-8.5*	i
Cc1ccccc1-n1c2nc(=O)n(C)c(=O)c-2cc2ccccc21	i	i	i	i	i
CCCNC(=O)Cn1c(=O)/c(=C\c2ccc(-c3cccc([N+](=O)[O-])c3)o2)s/c1=C\C(=O)C(C)(C)C	i	-6.8*	i	i	i
CCC(=O)c1ccccc1OCCCN1CCC(Cc2ccccc2)CC1	i	-5.6*	i	i	i
CCc1ccc(C2C(C#N)=C(N)SC(N)=C2C#N)cc1	i	-5.3*	i	i	i
CC(=O)Nc1ccc(C23CC4CC(CC(C4)C2)C3)cc1	i	i	i	i	i
COc1cc2ccccc2cc1C(=O)NCCCN1CCOCC1	i	i	i	i	i
O=S(=O)(Nc1ccc(-c2cn3c(n2)SCC3)cc1)c1ccccc1F	i	i	i	i	i
O=S(=O)(NCc1csc(-c2cccs2)n1)c1ccc(Cl)cc1	i	i	i	i	i
O=C(c1ccc(Cl)nc1)c1cccs1	i	i	i	i	i
CC(C)(C)C(=O)OCc1nc(-c2ccc(C(F)(F)F)cc2)cs1	i	i	i	i	i
Cc1ccc(NC(=S)N2CCSC2c2cccs2)cc1 (stereo unspecified)	i	i	i	i	i
SMILES	MrgX1 ag	MrgX1 antagonist	RGS4 inh	RGS4 act	MrgX1 allo act
O=C(O)c1cccc(NC(=S)NC(NC(=O)c2cccc([N+](=O)[O-])c2)C(Cl)(Cl)Cl)c1 (stereo unspecified)	i	i	i	i	i
CCOc1cc(CNc2ccc(OC)cc2)cc(Br)c1OCC(=O)NC(C)(C)C	i	i	i	i	i
CSc1cccc(CN2CCN(CCC(C)C)C(CCO)C2)c1 (stereo unspecified)	i	i	i	i	i
C(#Cc1ccccc1)C[N+]1(CC#Cc2ccccc2)CCCC1	i	i	i	-8.1*	i
Cc1ccc(N2CC(C(=O)Nc3nc4ccc(S(C)(=O)=O)cc4s3)CC2=O)cc1C (stereo unspecified)	i	i	i	i	i
CCOc1ccc(S(=O)(=O)N2CCCCC2)cc1NC(=O)Cc1cccs1	i	i	i	i	i
COc1ccc(OC)c(C(=O)/C=C/c2cccnc2)c1	i	i	i	i	i
Cc1ccc(-c2noc(-c3cc(C(C)(C)C)nn3Cc3ccccc3)n2)cc1	i	-6.8*	i	i	i
CN(C)CCOC(C)(c1ccccc1)c1ccccn1 (stereo unspecified)	i	i	i	i	i
CN(C)CCCN(C(=O)CCS(=O)(=O)c1ccccc1)c1nc2cc3c(cc2s1)OCO3	i	i	i	-8.2*	i
COc1ccc(S(=O)(=O)Nc2cccc(C)n2)c2ccccc12	i	i	i	i	i
c1ccc(CN2CCN(C3=Nc4cccc5cccc3c45)CC2)cc1	·	·	i	i	·
Cc1ccc(NC(=O)C2CC(O)CN2C(=O)OCc2ccccc2)c(C)c1 (stereo unspecified)	i	i	i	i	i
CCCC1=NN2C(=N)/C(=C\c3cc(C)n(-c4cc(C)cc(C)c4)c3C)C(=O)N=C2S1	i	i	i	-8.6*	i
CN1C2CCC1/C(=C\c1ccccc1)C(=O)/C2=C\c1ccccc1	i	i	i	i	12*
COc1ccc(C(=O)NCCCc2nc3ccccc3n2Cc2ccccc2C)cc1OC	i	i	i	i	i
Cc1cccn2c(=O)c(C(=O)NC3CC(C)CC(C)(C)C3)c(O)nc12 (stereo unspecified)	i	i	i	-7.2*	i
COCc1cc(C)nc(SCc2ccc(Cl)cc2)c1C#N	i	i	i	-7.6*	i
COc1ccc(-c2cc(C(=O)OCc3ccccn3)c3ccccc3n2)cc1	i	i	i	i	i
N#CC1(C#N)[C@@H](C(=O)C23CC4CC(CC(C4)C2)C3)C12CCOCC2	i	-6.6*	i	i	i
COc1ccc(S(=O)(=O)NNC(=O)Nc2ccc(F)cc2F)c(OC)c1	i	i	i	i	i
Cc1ccc(C2(c3ccc(C)cc3)CC2C(=O)Nc2ccc([N+](=O)[O-])cc2O)cc1 (stereo unspecified)	i	-4.5*	i	i	i
COC(=O)C1(C(C[N+](=O)[O-])c2ccc(C)cc2)C(=O)NCC1c1ccco1 (stereo unspecified)	i	i	i	i	i
Cc1ccc(-c2cc(C(=O)N/N=C/c3c(C)nn(-c4ccccc4)c3C)n[nH]2)s1	·	·	i	-7.7*	·
COc1cc(C(=O)N/N=C/c2ccc3c(c2)c2ccccc2n3C)ccc1O	i	i	i	i	i
